Data published in ChEMBL document CHEMBL5661969, “Preclinical evaluation of a potent novel DNA-dependent protein kinase inhibitor NU7441” (Cancer Res, 2006).

Key:
[1] = Tmax in BALB/c mouse at 5 mg/kg, iv by HPLC analysis; type: ADME, organism-based; settings: in vivo
Outline: (§1)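 Female BALB/c mice dosed 5 mg/kg i.v. in 10% DMSO/10% cyclodextrin in saline, or 10 mg/kg i.p. or orally at 1 mg/mL in 40% PEG400/saline. Plasma taken at 5, 10, 15, 30, 60, 90, 120, 180, 240 and 360 min, three mice per time. Acetonitrile precipitation, C18 HPLC with UV detection at 329 nm against a plasma standard curve. Parameters derived from mean concentrations.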

[2] = AUClast in BALB/c mouse at 5 mg/kg, iv by HPLC analysis; type: ADME, organism-based; settings: in vivo; outline: as §1
[3] = Ratio of drug level in kidney to plasma of human SW620 cell xenografted athymic nude CD1 mouse at 10 mg/kg, ip measured after 60 mins by HPLC analysis; type: ADME, organism-based
Outline: (§2)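 Female CD-1 nu/nu mice bearing s.c. flank SW620 tumours (1×10^7 cells, ~650 mm³ at 10–14 days) given 10 mg/kg i.p. Tissues snap frozen, homogenised 1:3 in PBS. Acetonitrile precipitation, C18 HPLC with acetate pH 5/acetonitrile 75:25 mobile phase, UV 329 nm; tissue levels by method of addition. Tissue/plasma ratio, mean of three mice per time.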

[4] = Growth inhibition of human SW620 cells at 1 umol/L measured after 5 days by crystal violet staining based assay relative to control; type: toxicity, cell-based, SW-620; settings: dose 1 µmol/L, time 5 day, read-out: GI
Outline: (§3)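 LoVo and SW620 cells in 96-well plates under 5-day continuous exposure to agent, and growth measured relative to control.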

SW-620 = test: Cell cycle arrest in human SW620 cells assessed as reduction in S-phase cell population at 1 umol/L measured after 1 hr by propidium iodide staining based flow cytometry relative to control; type: toxicity; parameters: scale not given: the % may be the effect or the level left; settings: sw-620, 1 µM, dose 1 µmol/L
Outline: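 Asynchronous SW620 or LoVo cells, seeded 24 h earlier, given control or 1 μmol/L agent medium for 1 h before ionizing radiation, etoposide or doxorubicin, then incubated a further 16 h. Cells fixed in 70% ethanol, stained with propidium iodide (400 μg/mL) plus RNase (1 mg/mL), and analysed by 488 nm flow cytometry.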

[5] = Clearance in BALB/c mouse at 10 mg/kg, ip by HPLC analysis; type: ADME, organism-based; settings: in vivo; outline: as §1
[6] = In vivo inhibition of DNA-PK in human SW620 cells xenografted athymic nude CD1 mouse assessed as potentiation of etoposide phosphate-induced antitumor activity by measuring tumor growth delay at 10 mg/kg, ip administered 5 times daily for 5 days (reference value: 2.7 day); type: functional, SW-620; settings: time 5 day
Outline: (§4)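 CD-1 nude mice carry palpable s.c. SW620 xenografts (~5×5 mm, 8-10 days), five per group. Treated i.p. daily for 5 days with saline, agent in 40% PEG 400/saline, etoposide phosphate 11.35 mg/kg (equal to 10 mg/kg etoposide), or both, agent given immediately before etoposide phosphate. Read-outs are median relative tumour volume, time to 4× volume (growth delay) and body weight.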

[7] = Cytotoxicity against Chinese hamster DNA-PK proficient V3-YAC cells assessed as cell survival at 0.5 umol/L measured after 16 hrs by crystal violet staining based assay relative to control; type: toxicity, Cricetulus griseus; settings: dose 0.5 µmol/L, read-out: Activity
Outline: (§5)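 Exponentially growing cells exposed 16 h to agent (0.5 or 1.0 μmol/L), with or without etoposide or doxorubicin, at 0.5% DMSO final; controls get DMSO alone. Cells are then trypsinized, reseeded at 100–100,000 per dish in drug-free medium and grown 10–14 days. Colonies stained with crystal violet and counted automatically.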

[8] = Inhibition of DNA-PK in Chinese hamster DNA-PK proficient V3-YAC cells assessed as potentiation of etoposide-induced cytotoxicity by measuring etoposide LD90 at 0.5 umol/L measured after 16 hrs by crystal violet staining based assay; parameters: species or system Cricetulus griseus; settings: dose 0.5 µmol/L, condition cancer
[9] = Ratio of drug level in spleen to plasma of human SW620 cell xenografted athymic nude CD1 mouse at 10 mg/kg, ip measured after 30 mins by HPLC analysis; type: ADME, organism-based; outline: as §2
[10] = Ratio of drug level in tumor to plasma of human SW620 cell xenografted athymic nude CD1 mouse at 10 mg/kg, ip measured after 30 mins by HPLC analysis; type: ADME, organism-based; settings: tumor and plasma; outline: as §2
[11] = AUCinfinity in BALB/c mouse at 5 mg/kg, iv by HPLC analysis; type: ADME, organism-based; settings: in vivo; outline: as §1
[12] = Clearance in BALB/c mouse at 10 mg/kg, po by HPLC analysis; type: ADME, organism-based; settings: in vivo; outline: as §1
[13] = Ratio of drug level in liver to plasma of human SW620 cell xenografted athymic nude CD1 mouse at 10 mg/kg, ip measured after 30 mins by HPLC analysis; type: ADME, organism-based; outline: as §2
[14] = Ratio of drug level in kidney to plasma of human SW620 cell xenografted athymic nude CD1 mouse at 10 mg/kg, ip measured after 30 mins by HPLC analysis; type: ADME, organism-based; settings: kidney and plasma; outline: as §2
[15] = Ratio of drug level in tumor to plasma of human SW620 cell xenografted athymic nude CD1 mouse at 10 mg/kg, ip measured after 240 mins by HPLC analysis; type: ADME, organism-based; settings: tumor and plasma; outline: as §2
[16] = Ratio of drug level in spleen to plasma of human SW620 cell xenografted athymic nude CD1 mouse at 10 mg/kg, ip measured after 240 mins by HPLC analysis; type: ADME, organism-based; outline: as §2
[17] = Bioavailability in BALB/c mouse at 5 mg/kg, iv by HPLC analysis; type: ADME, organism-based; settings: in vivo; outline: as §1
[18] = Ratio of drug level in tumor to plasma of human SW620 cell xenografted athymic nude CD1 mouse at 10 mg/kg, ip measured after 15 mins by HPLC analysis; type: ADME, organism-based; settings: tumor and plasma; outline: as §2
[19] = Ratio of drug level in spleen to plasma of human SW620 cell xenografted athymic nude CD1 mouse at 10 mg/kg, ip measured after 90 mins by HPLC analysis; type: ADME, organism-based; outline: as §2
[20] = Ratio of drug level in tumor to plasma of human SW620 cell xenografted athymic nude CD1 mouse at 10 mg/kg, ip measured after 60 mins by HPLC analysis; type: ADME, organism-based; settings: tumor and plasma; outline: as §2
[21] = Clearance in BALB/c mouse at 5 mg/kg, iv by HPLC analysis; type: ADME, organism-based; settings: in vivo; outline: as §1
[22] = Ratio of drug level in brain to plasma of human SW620 cell xenografted athymic nude CD1 mouse at 10 mg/kg, ip measured after 240 mins by HPLC analysis; type: ADME, organism-based; settings: brain and plasma, read-out: BPR; outline: as §2
[23] = Cytotoxicity against Chinese hamster DNA-PK deficient V3 cells assessed as cell survival at 0.5 umol/L measured after 16 hrs by crystal violet staining based assay relative to control; type: toxicity, Cricetulus griseus; settings: dose 0.5 µmol/L, read-out: Activity; outline: as §5
[24] = Elimination half life in BALB/c mouse at 10 mg/kg, po by HPLC analysis; type: ADME, organism-based; settings: in vivo, read-out: beta t1/2; outline: as §1
[25] = Elimination half life in BALB/c mouse at 10 mg/kg, ip by HPLC analysis; type: ADME, organism-based; settings: in vivo, read-out: beta t1/2; outline: as §1
[26] = Growth inhibition of human LoVo cells at 1 umol/L measured after 5 days by crystal violet staining based assay relative to control; type: toxicity, cell-based; settings: dose 1 µmol/L, time 5 day, read-out: GI; outline: as §3
[27] = In vivo inhibition of DNA-PK in human SW620 cells xenografted athymic nude CD1 mouse assessed as potentiation of etoposide phosphate-induced antitumor activity at 10 mg/kg, ip administered 5 times daily for 5 days relative to control; type: functional, SW-620; settings: time 5 day; outline: as §4

O=c1cc(N2CCOCC2)oc2c(-c3cccc4c3sc3ccccc34)cccc12
Tmax [1]: 5 min
AUC(0-t) [2]: 1270 ng·h/mL
Kp at 1 h [3]: 3.6
inhibition at 120 h, 1 µM [4]: 8%
Activity (SW-620): 24%
CL/F [5]: 66 mL/min/kg
Time [6]: 5.4 days
viability at 16 h, 0.5 µM [7]: 97%
LD90 [8]: 0.8 µmol/L
Kp at 0.5 h [9]: 3.2
Kp at 0.5 h [10]: 1.4
AUC(0-inf) [11]: 1300 ng·h/mL
CL/F [12]: 140 mL/min/kg
Kp at 0.5 h [13]: 11
Kp at 0.5 h [14]: 3.4
Kp at 4 h [15]: 4.6
Kp at 4 h [16]: 19
F [17]: 100%
Kp at 0.25 h [18]: 0.38
Kp at 1.5 h [19]: 8.7
Kp at 1 h [20]: 0.44
clearance [21]: 65 mL/min/kg
Kp at 4 h [22]: 6.2
viability at 16 h, 0.5 µM [23]: 94%
half-life [24]: 127 min
half-life [25]: 53 min
inhibition at 120 h, 1 µM [26]: 78%
Efficacy [27]: 100%
